Bioassay records deposited in PubChem BioAssay by several laboratories.
Rows were chosen to be rich in hits. Some 2.9% of all compounds tested hit in one or more screens of this group.
MEKK2 mut-MEK5: signal of MEK5 binding to mutant human MEKK2 PB1 domain. bead flow cytometry, Alexa488-MEK5 binding to MEKK2 mutant. percent response, % at 10 µM. 290,000 tested, 0.35% active; in the data active means percent response above about 24%, passing the limit was not always enough
MEKK3 PB1 HTS: MEKK3-MEK5 PB1 interaction, increase or decrease; Q99759; bead-based flow cytometry, Alexa488-MEK5 binding to MEKK3; actives lie on both sides; 0 = blocked by unlabeled MEK5, 100 = vehicle; binding response (% of control), % at 10 µM; 290,000 tested, 1.4% active;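 active means binding response more than 3 SD above or below the average of its plate-row segment, actives on both sides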;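 further: Alexa488 bead fluorescence after subtracting the streptavidin-only scavenger bead signal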
Dynein transport: dynein cargo transport inhibition; z-score, hits read low; AID 1381; 3617.4 mouse cells, GR-EGFP nuclear translocation imaging; test concentration mostly 20 µM; stimulated with dexamethasone, 1 µM; stronger effect = lower value; 220,000 tested, 0.47% active;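 active means plate z-score of nuclear minus cytoplasmic receptor signal below a set negative limit, without overly bright fluorescence or cell loss, cut at about -3.5 in these data, passing the limit was not always enough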;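 further: z-score of nuclear minus cytoplasmic ring GR-EGFP intensity difference per well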
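Also added: dexamethasone, 1.0 µM final. Medium: tet-free, stripped-serum medium. Detection: fixed, Hoechst-stained cells imaged at 10x for EGFP. Read-out: nuclear-to-cytoplasmic GR-EGFP distribution per well. Times: induction 48 h, compound 1 h, agonist 30 min.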
MEKK2wt PB1 HTS: raises or lowers MEK5 binding to wildtype human MEKK2 PB1 domain. Q9Y2U5. bead flow cytometry, Alexa488-MEK5 binding to MEKK2 WT; actives lie on both sides. binding response (% of control), % at 10 µM. 290,000 tested, 1.1% active; in the data active means binding response below about 67% or above about 130%
B2AR ag: activates human beta-2 adrenergic receptor causing internalization; P07550; Am2.2-beta2AR cells, FAP receptor internalization, flow cytometry; response, % (test concentration not listed); 340,000 tested, 0.43% active; AID 504454;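 active means response above a set limit, near 3 SD of response in nonfluorescent compounds, cut at about 42% in these data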
Target sequence (P07550 whole entry, looked up): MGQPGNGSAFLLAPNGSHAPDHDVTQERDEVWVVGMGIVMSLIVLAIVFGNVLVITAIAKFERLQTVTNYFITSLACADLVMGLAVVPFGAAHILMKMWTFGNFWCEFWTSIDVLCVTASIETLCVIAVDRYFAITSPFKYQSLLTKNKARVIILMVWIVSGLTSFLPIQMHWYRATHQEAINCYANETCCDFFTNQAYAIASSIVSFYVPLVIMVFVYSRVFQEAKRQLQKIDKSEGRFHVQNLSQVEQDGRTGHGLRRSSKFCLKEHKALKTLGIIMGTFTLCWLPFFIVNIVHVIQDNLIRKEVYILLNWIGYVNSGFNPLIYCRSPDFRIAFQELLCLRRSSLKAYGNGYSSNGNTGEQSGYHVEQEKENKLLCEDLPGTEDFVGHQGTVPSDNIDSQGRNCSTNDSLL
ATG4B inh: inhibitors of human ATG4B cysteine protease. 340,000 tested, 0.51% active. ATG4B cleavage of LC3-PLA2, NBD-HPC fluorescence, 1 h. inhibition, % at 8.33 µM. Q9Y4P1; in the data active means inhibition above about 40%
MEKK2wt confirm: raises or lowers MEK5 binding to wildtype human MEKK2, retest | bead flow cytometry, Alexa488-MEK5 binding to MEKK2 WT; actives lie on both sides | binding response (% of control), % at 10 µM | 5,900 tested, 2.4% active | shares compounds with MEKK3 PB1 HTS | AID 1892; in the data active means binding response below about 16% or above about 210%; inactive means in between
MEKK2mut-MEK5: signal of MEK5 binding to mutant human MEKK2, retest | shares compounds with MEKK3 PB1 HTS | bead flow cytometry, Alexa488-MEK5 binding to MEKK2 mutant | percent response, % at 10 µM | 5,900 tested, 2% active; in the data active means percent response mostly above about 71%, no sharp cut-off; inactive means mostly below about 38%;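 further: higher means compound restores mutant binding toward wildtype level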
MEKK3-MEK5 inh: confirmation of inhibitors of MEK5 binding to human MEKK3; shares compounds with MEKK3 PB1 HTS; bead flow cytometry, Alexa488-MEK5 binding to MEKK3; stronger effect = lower value; binding response (% of control), % at 10 µM; 5,900 tested, 1.8% active; AID 1894;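 active means binding response below 72% of control, or above a set upper limit, though filed actives all read lower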
Hits are given with their value; n = inactive; x = not tested or not shown; [ ] = another dose, or the depositor's remark.

SMILES	MEKK2 mut-MEK5	MEKK3 PB1 HTS	Dynein transport	MEKK2wt PB1 HTS	B2AR ag	ATG4B inh	MEKK2wt confirm	MEKK2mut-MEK5	MEKK3-MEK5 inh
CC(Oc1ccc(F)cc1)C(=O)Nc1cc(Cl)ccc1-n1cncn1 (stereo not drawn)	x	x	x	x	n	n	x	x	x
c1csc(C2Nc3ccccc3-c3nc4ccccc4n32)c1 (stereo not drawn)	n	132	n	n	n	n	n	n	n
CC1CC(NC(=O)C2(C)CC2(Cl)Cl)CC(C)(C)C1 (stereo not drawn)	n	n	n	n	n	n	x	x	x
C=CCN1c2ccccc2[C@]23C[C@@H](C(=O)OC)N(C(=O)c4cc(C)oc4C)C2=NC(C(=O)OC)=C(C(=O)OC)[C@H]13	n	n	n	147.0	x	n	n	n	n
CCC(C)[C@H]1CNCCN1CCc1cccc2ccccc12 (stereo partly drawn)	x	x	x	x	n	n	x	x	x
CCN(CC)CCn1c(SCC(=O)Nc2cccc(OC)c2)nc2c(sc3ccccc32)c1=O	n	n	n	174.0	n	n	n	n	n
C/C=C/C=N/NC(=O)CN(c1ccc(Br)cc1)S(=O)(=O)c1ccccc1	n	149.0	n	n	n	n	n	n	n
C=C[C@](C)(CC[C@@]1(C)C(C)CC(OC2OC(C)C(OC3OC(COC(C)=O)C(O)C(O)C3O)C(O)C2O)[C@@]2(C)C(C)=CCCC12)OC1OC(C)C(O[C@@H]2O[C@@H](C)C(O)C(O)[C@H]2O)C(O)C1O (stereo partly drawn)	x	x	x	x	n	n	x	x	x
O=C(c1ccc(F)cc1)N1CCN2C(=O)c3ccccc3C12c1ccccc1 (stereo not drawn)	n	60[inhibitor]	n	n	n	n	n	n	n
COc1ccc(-n2cc(CNCCN3CCOC3=O)c(-c3ccccc3Cl)n2)cc1	n	n	n	n	n	n	x	x	x
O=C1CSC(=Nc2ccccc2[N+](=O)[O-])N1	n	n	n	n	n	n	x	x	x
CC1CCN(Cc2ccc(NC(=O)C3CCN(c4nnc(-n5cccc5)s4)CC3)cc2)CC1	78	n	n	231	n	n	n	n	n
Cc1ccc(SCC(=O)NCCSCc2ccccc2)cc1	n	n	n	n	n	n	x	x	x
O=C(Nc1cccc(S(=O)(=O)N2CCCCC2)c1)c1ccc2ncsc2c1	n	n	n	59[inhibitor]	n	n	n	n	n
CCCCNC(=S)Nc1ccc2nc(N3CCN(CC)CC3)cc(C)c2c1	27	n	x	139	n	n	n	n	n
COc1cc2ccccc2cc1C(=O)Nc1sc2c(c1C(N)=O)CCN(C(C)C)C2	29	n	x	150	n	x	n	n	n
CCCNC(=O)C(Cc1ccc(I)cc1)NC(=O)c1ccc(C#N)cc1 (stereo not drawn)	x	x	x	x	n	n	x	x	x
CN1c2ccccc2-c2nc3ccccc3n2C1c1cccs1 (stereo not drawn)	n	181	n	n	n	n	n	n	n
O=C(O)Cn1cc(/C=C/[N+](=O)[O-])c2ccccc21	n	n	n	n	n	n	x	x	x
CCOC(=O)c1ccc(NC(=S)NCCCN2CCOCC2)cc1	n	n	n	n	n	n	x	x	x
CNc1c(N)c(=O)oc2ccccc12	n	n	n	n	n	n	x	x	x
NC(N)=N/N=C/c1ccc(OCc2ccc(Cl)cc2)cc1	29	n	n	183	58	n	n	n	n
CC(C)C(=O)c1ccc(O)c(O)c1	n	70.0[inhibitor]	n	n	n	n	n	n	n
CCOc1ccc(NC(=O)Cn2nnc(-c3ccc(C(N)=O)cc3)n2)cc1S(=O)(=O)N1CCCC1	x	x	x	x	n	n	x	x	x
CC(C)(C)c1ccc(C(=O)CCC(=O)OCC(=O)NCCc2ccc(S(N)(=O)=O)cc2)cc1	x	x	x	x	n	n	x	x	x
SMILES	MEKK2 mut-MEK5	MEKK3 PB1 HTS	Dynein transport	MEKK2wt PB1 HTS	B2AR ag	ATG4B inh	MEKK2wt confirm	MEKK2mut-MEK5	MEKK3-MEK5 inh
COc1ccc(N/C=C\C(=O)c2ccc3c(c2)OCO3)cc1	n	1.0[inhibitor]	n	-1.0[inhibitor]	n	n	n	n	n
CCN(CC)c1ccc2cc(C(C)=O)c(=O)oc2c1	n	n	n	n	n	n	x	x	x
COc1cc(OC)cc(OC(=O)C2CCN(C3=NS(=O)(=O)c4ccccc43)CC2)c1	x	x	x	x	n	n	x	x	x
Cc1cccc(N(C(=O)c2snc(C(N)=O)c2N)C(C)C(=O)NCC2CCCO2)c1 (stereo not drawn)	n	130	n	n	n	n	n	n	70
CCCN(CCC)C(=O)C1CCN(c2ccc(S(=O)(=O)N3CCOCC3)cc2[N+](=O)[O-])CC1	n	n	x	n	n	n	x	x	x
CC1CCN(S(=O)(=O)c2ccc(NC(=O)c3ccco3)cc2)CC1	n	n	x	n	n	n	x	x	x
CN(C)CCN(C(=O)c1cccc2ccccc12)c1nc2cc3c(cc2s1)OCO3	n	n	x	137	n	n	n	n	n
Cc1nc2ccccc2nc1Nc1cccc(Cl)c1	n	n	x	n	n	n	x	x	x
O=c1cc(CSc2nnc(COc3ccccc3)o2)c2ccccc2[nH]1	n	125	n	n	n	n	n	n	n
COc1cccc(NC(=O)CSc2nc3c([nH]c4ccccc43)c(=O)n2C)c1	n	n	n	n	n	n	x	x	x
CC(=O)Nc1ccc(SCC(=O)c2cc(C)n(C)c2C)cc1	n	n	n	n	n	n	x	x	x
